Active and inactive are the calls of the source. The rule behind the calls is not given here.
Key:
[1] = system: U-937; assay: Cytotoxicity against human U937 cells at 30 uM after 72 hrs annexin-V propidium iodide method; type: functional
Summary of the method: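 U937 plated at 0.4×10^6 cells/ml, compound in Me₂SO (final 0.5%). Cells harvested and re-seeded every 24 h in medium with freshly added inhibitor, for 72 h. Viability by annexin V-FITC/propidium iodide two-colour flow cytometry; cells negative for both stains counted viable.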

[2] = target: Dipeptidyl peptidase 1 (Homo sapiens, UniProt P53634); assay: Inhibition of intracellular cathepsin C active site in human U937 cells assessed as reduction of Ala-4[125I]Phe-DMK labeled 23 kDa protein at 10 uM by autoradiography based pulse chase assay; type: cell-based; settings: U-937
Dipeptidyl peptidase 1, sequence (P53634 25-134 limits assumed): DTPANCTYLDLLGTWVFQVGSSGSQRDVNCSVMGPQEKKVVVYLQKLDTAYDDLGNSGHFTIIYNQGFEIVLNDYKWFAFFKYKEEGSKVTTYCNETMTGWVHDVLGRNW
Dipeptidyl peptidase 1, sequence (P53634 231-394 limits assumed): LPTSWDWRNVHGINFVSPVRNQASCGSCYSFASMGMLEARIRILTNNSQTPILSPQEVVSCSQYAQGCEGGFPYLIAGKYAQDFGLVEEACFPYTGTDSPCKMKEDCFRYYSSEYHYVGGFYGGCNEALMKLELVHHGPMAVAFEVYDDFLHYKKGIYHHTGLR
Dipeptidyl peptidase 1, sequence (P53634 395-463 limits assumed): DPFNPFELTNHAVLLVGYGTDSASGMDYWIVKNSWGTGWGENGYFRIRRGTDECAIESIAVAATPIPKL
Summary of the method: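 U937 cells (200,000) preincubated 30 min with 10 μM competitor or 0.5% Me₂SO, then labelled 15 min with 0.5 nM Ala-4-[¹²⁵I]Phe-DMK. Quenched with 1 μM unlabelled probe, washed, and lysed in 20 mM MES pH 6.0, 50 mM NaCl, 0.5% NP-40. Run on reducing 10–20% SDS-PAGE; film exposed 6–24 h.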

[3] = target: T1, Cathepsin G (Homo sapiens, UniProt P08311); assay: Blockade of cathepsin G processing in human U937 cells by densitometry; type: cell-based, U-937
T1 sequence (P08311 whole entry): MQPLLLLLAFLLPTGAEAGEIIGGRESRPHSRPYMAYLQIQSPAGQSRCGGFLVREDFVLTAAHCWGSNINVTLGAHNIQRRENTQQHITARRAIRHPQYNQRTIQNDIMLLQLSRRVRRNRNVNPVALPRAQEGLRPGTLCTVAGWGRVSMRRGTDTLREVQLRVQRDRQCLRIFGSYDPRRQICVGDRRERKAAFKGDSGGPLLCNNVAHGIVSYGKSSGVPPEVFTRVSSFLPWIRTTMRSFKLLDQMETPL
Summary of the method: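 U937 cells washed, plated at 2×10^6 cells/ml in methionine/glutamine-free RPMI, inhibitor or 0.5% Me₂SO added during 30 min starvation, pulsed with [³⁵S]methionine (10 μCi/ml) 30 min, re-seeded in complete medium with inhibitor and chased 3 h. Lysates bound to aprotinin-agarose 1 h at room temperature, SDS-PAGE and fluorography. CG band quantitated by densitometry as % inhibition vs vehicle.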

[4] = target: T2, Cathepsin G (Mus musculus) (UniProt P28293); assay: Inhibition of cathepsin G activity in beta-estradiol differentiated mouse EcoM-G cells at 10 uM after 3 days in the absence of estradiol; type: cell-based
T2 sequence (whole entry): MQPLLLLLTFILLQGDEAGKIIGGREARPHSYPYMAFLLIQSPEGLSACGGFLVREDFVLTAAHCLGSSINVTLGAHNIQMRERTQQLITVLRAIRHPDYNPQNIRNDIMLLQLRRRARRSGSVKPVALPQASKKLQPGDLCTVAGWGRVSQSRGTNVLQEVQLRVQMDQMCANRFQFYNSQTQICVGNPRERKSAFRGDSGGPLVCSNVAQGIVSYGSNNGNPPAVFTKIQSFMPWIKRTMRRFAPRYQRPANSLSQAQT
Summary of the method: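 EcoM-G cells seeded without β-estradiol to differentiate. 10 μM compound or vehicle added 24 h after estrogen removal, and aliquots taken over time up to 3 days. CG activity in extracts measured with 1 mM Suc-Ala-Ala-Pro-Phe-pNA, absorbance at 405 nm over 5 min, in 100 mM Tris pH 7.5, 1 M NaCl.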

[5] = target: T3, Cathepsin G (Mus musculus, UniProt P28293); assay: Inhibition of cathepsin G activation in beta-estradiol differentiated mouse EcoM-G cells after 24 hrs; type: cell-based
T3 sequence (P28293 whole entry): T2 sequence (whole entry)
Summary of the method: (§1)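 EcoM-G cells (cultures <3 months old) washed and seeded at 0.5×10^6 cells/ml without β-estradiol. After 24 h, compound added in Me₂SO (final 0.5%), then cells differentiated a further 24 h, harvested and lysed. NE assayed with 400 μM MeOSuc-AAPV-AMC, CG with 1 mM Suc-AAPF-pNA (405 nm, 5 min), Pr-3 with 10 μM internally quenched substrate (ex 328/em 393 nm), all from the same lysates. IC50 from four-parameter Hill fit.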

[6] = target: T4, Myeloblastin (Mus musculus, UniProt Q61096); assay: Inhibition of proteinase-3 activation in beta-estradiol differentiated mouse EcoM-G cells after 24 hrs; type: cell-based; summary of the method: as §1
T4 sequence (Q61096 whole entry): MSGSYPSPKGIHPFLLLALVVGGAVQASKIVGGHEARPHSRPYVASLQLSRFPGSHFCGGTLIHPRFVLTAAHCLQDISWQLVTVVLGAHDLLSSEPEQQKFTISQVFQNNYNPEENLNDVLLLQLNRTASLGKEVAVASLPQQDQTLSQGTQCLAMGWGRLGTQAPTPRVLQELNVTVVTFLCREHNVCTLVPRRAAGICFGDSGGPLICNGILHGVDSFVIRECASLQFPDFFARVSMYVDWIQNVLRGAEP

[7] = target: T5, Neutrophil elastase (Mus musculus) (UniProt Q3UP87); settings: EcoM-G, 1 uM
T5 sequence (whole entry): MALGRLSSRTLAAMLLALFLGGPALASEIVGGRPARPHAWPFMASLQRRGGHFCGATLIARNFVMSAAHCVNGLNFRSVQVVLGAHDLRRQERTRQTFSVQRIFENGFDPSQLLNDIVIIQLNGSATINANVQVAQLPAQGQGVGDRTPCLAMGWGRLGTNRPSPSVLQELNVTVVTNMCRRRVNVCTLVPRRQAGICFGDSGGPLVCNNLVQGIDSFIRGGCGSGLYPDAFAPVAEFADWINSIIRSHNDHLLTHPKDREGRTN

Activity [2]: Active
IC50 [3]: 0.15 µM
Activity [4]: Active
IC50 [5]: 0.48 µM
IC50 [6]: 0.14 µM
inhibition [7]: > 90%
SMILES: N#C[C@@]1(NC(=O)[C@@H](N)Cc2cccs2)C[C@@H]1c1ccccc1.O=C(O)C(F)(F)F
Activity [1]: 100%

— ChEMBL document CHEMBL1156470, “Inhibition of the activation of multiple serine proteases with a cathepsin C inhibitor requires sustained exposure to prevent pro-enzyme processing” (J Biol Chem, 2007)
